The results in this text go back to ChEMBL document CHEMBL4513216, “Probing the Open Global Health Chemical Diversity Library for Multistage-Active Starting Points for Next-Generation Antimalarials” (ACS Infect Dis, 2020).

The data set in a line: Toxicity liver stage against HepG2, at 10uM. In kind it is cell-based. Also noted: test concentration 10 uM, cell line HepG2-A16-CD81EGFP. To be noted: human, HepG2-A16-CD81EGFP cells; read-out: INHIBITION
An outline of the steps:
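Uninfected HepG2-A16-CD81EGFP cells, 3 × 10^3 per well, 1536-well, plated on prespotted compound at 10 μM final, parasite-free screening media added to match infected plates; puromycin 10 μM positive, DMSO 0.5% negative; run in parallel with 48 h PbLuc assay at 37 °C, 5% CO2; viability by CellTiter-Glo luminescence, normalized to controls.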
For the compound `Cc1ccc(-c2nc(CCNC(=O)CCN3CCOC3=O)co2)cc1`, the cytotoxicity at 10 µM stood at 2.33%.
As for `CC(C)Oc1cc(N2CC[C@H](CO)[C@@H](O)C2)nc(N)n1`, the cytotoxicity at 10 µM came to 2.41%.
In the case of `CCOc1ccc(Cc2c(O)nc(SC)n(-c3ccccc3)c2=O)cc1`, the cytotoxicity at 10 µM turned out to be 4.04%.
Turning to `Cc1cc(CN(C)C(=O)C(c2ccccc2F)N(C)C)ccn1` (stereo not given), the cytotoxicity at 10 µM was 2.78%.
For the compound `Cc1cccc(OCC(O)CN2CCC(Cn3cccn3)CC2)c1` (stereo not given), the cytotoxicity at 10 µM is -1.43%.
Under `CNC(=O)C1CCN(c2nc3nc[nH]c(=O)c3s2)CC1` stands -13.5%; under `Cn1ncc(NCc2cccc(OCC(F)(F)F)c2)c(Cl)c1=O`, 22.1%.
On to `Cc1ccc(S(=O)(=O)n2ccn(C(=O)CC(C)C)c2=O)cc1`, for which the cytotoxicity at 10 µM worked out at 11.2%.
The value for `Cc1ccc(N2CCN(C)c3ncccc3C2)nn1` was -3.77%.
In the case of `CCN(Cc1ccc(CN(C)C)cc1)C(=O)c1ccncc1O`, the cytotoxicity at 10 µM is -7.19%.
`CCCn1nccc1-c1cc(C2CCN(S(C)(=O)=O)CC2)ccn1`: the cytotoxicity at 10 µM is -6.94%.
Turning to `COCCN(C/C=C/c1ccccc1)Cc1ncc[nH]1`, the cytotoxicity at 10 µM was 7.8%.
Consider `CN1CCN(C(=O)c2n[nH]c3c2CCN(Cc2nccs2)C3)CC1`, for which the cytotoxicity at 10 µM is -143%.
Take `Cn1ncc(N2CCN(Cc3ccc(S(C)(=O)=O)cc3)CC2)cc1=O`: the cytotoxicity at 10 µM is -1.44%.
The value for `Cc1cc2cccc(NC(=O)N3CCC(N4CCSCC4)CC3)c2o1` was -3.25%; that for `O=C(c1ccnnc1)N1C[C@@H]2CN(c3ncccn3)C[C@@H]2C1` was 7.19%; that for `CC(C)c1nc2c(n1C)CCN(CCS(=O)(=O)c1ccccc1)C2` was 5.11%.
The value for `O=C1[C@@H]2CCN(CC3CCOCC3)C[C@@H]2OCCN1c1ccccc1` was -5.21%; that for `O=C(c1ccc(Cl)cc1)N1CCn2c(nn(-c3cccc(Cl)c3)c2=O)C1` was 5.84%.
`Cc1ccccc1SCC(=O)NC1CCC(n2cnnc2)CC1` (stereo not given): the cytotoxicity at 10 µM was -48%.
Take `Cc1ccc(-c2n[nH]cc2CNCC2CCN(CC(F)(F)F)C2)o1` (stereo not given): the cytotoxicity at 10 µM stood at 6.99%.
On to `Cc1nc(C2CCCN2CC(=O)Nc2c(C)nn(C)c2C)no1` (stereo not given), for which the cytotoxicity at 10 µM was -3.08%.
On to `COc1ccc(C(CC(=O)O)NC(=O)c2cc(C)on2)cc1` (stereo not given), for which the cytotoxicity at 10 µM was determined as 5.12%.
In the case of `COCCNC(=O)C(C)N1CCN(C)CC1` (stereo not given), the cytotoxicity at 10 µM was -1.21%.
`Cc1ccc(CN(C)C)cc1NC(=O)C1CC1`: the cytotoxicity at 10 µM is 1.32%.
For `CCC(C)(CC(=O)OC)NCc1cc(C)on1` (stereo not given), the cytotoxicity at 10 µM was -1.88%.
`CCc1c(C)n(CCC#N)c2nc3ccccc3n2c1=O`: the cytotoxicity at 10 µM amounted to 2.73%.
The value for `O=C(NC1CCCC1)C1Cc2nc(-c3ccsc3)sc2N1CC1CC1` (stereo not given) was 16.6%; that for `O=C(c1cnccn1)N1CCOC2(CCN(Cc3ccsc3)CC2)C1` was -4.45%.
`CCc1noc(CCCC(=O)N2CCCC(c3ccn[nH]3)C2)n1` (stereo not given): the cytotoxicity at 10 µM was -0.799%.
In the case of `COc1ccc(C)cc1-c1[nH]c2ccccc2c1C(=O)O`, the cytotoxicity at 10 µM was determined as 0.806%.
For `NC1CCCN(C(=O)c2csc(-c3ccc(C(F)(F)F)cc3)n2)CC1` (stereo not given), the cytotoxicity at 10 µM was -15.1%.
As to `Cc1cnn(CCNCc2nnc(Cc3ccccc3)o2)c1`, the cytotoxicity at 10 µM is -8.63%.
Under `Cn1cccc1C(=O)N1C[C@H](OCC2CCOCC2)[C@H]2COC[C@H]21` stands -109%; under `O=C(CN1CCSCC1c1ccccc1)N1CCCC1` (stereo not given), 7.34%; under `COCC(=O)N1CC[C@]2(O)CCN(Cc3cccnc3OC)C[C@@H]2C1`, 8.72%.
Consider `Cc1nc(CN2CCCC(c3cc(C(N)=O)[nH]n3)C2)oc1C` (stereo not given), for which the cytotoxicity at 10 µM was -31.2%.
The value for `CCN(CC(=O)NC(C)C)C(=O)c1ccc(-c2ccsc2)nc1C` was -0.908%.
Take `O=C(Cc1ccc2c(c1)CCC2)NCCNc1cnccn1`: the cytotoxicity at 10 µM is -0.037%.
In the case of `COc1ccc(Cl)cc1NCC(=O)NCCNc1cnccn1`, the cytotoxicity at 10 µM was -11.4%.
`O=C(N[C@@H]1CN(Cc2ccc3c(c2)OCO3)[C@@H]2CCCO[C@@H]21)C1CC1`: the cytotoxicity at 10 µM turned out to be 2.06%.
Turning to `COCCc1nc(CSc2ccncc2)n(C)n1`, the cytotoxicity at 10 µM was -5.93%.
Consider `CN(Cc1ccco1)[C@@H]1CN(Cc2nccn2C)[C@@H]2CCCO[C@H]12`, for which the cytotoxicity at 10 µM was -67.9%.
On to `Cn1nc2c(cc1=O)CN(Cc1coc(-c3ccccc3)n1)CC2`, for which the cytotoxicity at 10 µM is -4.5%.
Turning to `CCC(C)NC(=O)c1ccc(CNC(=O)CC(C)(C)C)cc1` (stereo not given), the cytotoxicity at 10 µM came out at 10%.
Under `Cc1ccc(S(C)(=O)=O)cc1C(=O)N(C)Cc1ccco1` stands 0.0194%; under `OC[C@H]1CN(C2Cc3ccccc3C2)C[C@H]1CN1CCC(O)CC1`, 0.0255%.
`COc1ccc(-c2csc(N)c2C#N)cc1OC`: the cytotoxicity at 10 µM was -2.46%.
Take `COCCn1nc(C(=O)N(C)Cc2ccc3ccccc3c2)ccc1=O`: the cytotoxicity at 10 µM was -131%.
In the case of `COc1ccc(CC2(C(=O)O)CCN(c3nc(C)ncc3C)CC2)cc1`, the cytotoxicity at 10 µM was -21.8%.
In the case of `Fc1ccc(C2(NCc3noc(C4CC4)n3)CCC2)cc1`, the cytotoxicity at 10 µM was -0.304%.
With `Cc1n[nH]c(C2CN(C(=O)c3ccc4c(c3)COC4)CCO2)n1` (stereo not given), the cytotoxicity at 10 µM was found to be 17.4%.
Take `COc1cccc(C(=O)Oc2cc(=O)n3cccc(C)c3n2)c1`: the cytotoxicity at 10 µM came to 6.36%.
For `CC(C)COC(=O)N1CC(=O)N(CCc2ccccc2)CC(O)C1` (stereo not given), the cytotoxicity at 10 µM is -16.6%.
Under `O=C(Nc1ccc(Cl)cc1C(=O)NCCN1CCOCC1)c1ccco1` stands -4.62%; under `Fc1ccc(CN2CCO[C@H]3[C@H](OCC4CCCC4)CC[C@@H]32)cc1`, 37.9%; under `COc1cccc(-c2nc(CNCCc3cccnc3)cs2)c1`, -1.77%.
As to `CS(=O)(=O)NC1CCN(c2cccc(F)c2C#N)CC1`, the cytotoxicity at 10 µM was -3.6%.
Take `c1cncc(COCc2nnc3n2CCN(Cc2ccco2)C3)c1`: the cytotoxicity at 10 µM was -4.04%.
As for `CCOc1ccc(CN[C@@H]2COC[C@H]2c2ccc(F)cc2)cc1`, the cytotoxicity at 10 µM was 17.1%.
Turning to `COCCN1C(=O)[C@@H]2CC[C@H]1CN(S(=O)(=O)c1ccc(OC)cc1)C2`, the cytotoxicity at 10 µM is 6.35%.
`COc1ccc(CNC[C@H]2COCc3nc4cccnc4n32)cn1`: the cytotoxicity at 10 µM was -0.772%.
Turning to `CN(C)Cc1nc(C2(NC(=O)Nc3cccc(F)c3)CCCC2)no1`, the cytotoxicity at 10 µM stood at 2.32%.
On to `CC(C)N1CCOCC2(CN(Cc3cccs3)CCO2)C1` (stereo not given), for which the cytotoxicity at 10 µM was 3.71%.
For `CCN(C)c1nccc(N2CCN[C@H]3CS(=O)(=O)C[C@H]32)n1`, the cytotoxicity at 10 µM was determined as 7.85%.
As for `O=C(Nc1ccc(CCN2CCC(O)CC2)cc1)C1CCCOC1` (stereo not given), the cytotoxicity at 10 µM was -4.81%.
On to `Cc1cc(S(=O)(=O)N2CCCc3cc(Br)ccc32)sc1C(=O)O`, for which the cytotoxicity at 10 µM worked out at 2.91%.
Take `COCCNC(=O)C1CN(Cc2cccc(C)n2)Cc2ccnn2C1` (stereo not given): the cytotoxicity at 10 µM is -79.2%.
`Cc1nn(C)c(Cl)c1CN1CCN(c2nccs2)C(C)C1` (stereo not given): the cytotoxicity at 10 µM is -27.1%.
On to `O=C(Cn1ccc2c(Cl)cccc21)N1CCCC1`, for which the cytotoxicity at 10 µM amounted to 0.583%.
For `Cc1cccc(CN2C[C@@H]3OCCN(C)[C@@H]3C2)n1`, the cytotoxicity at 10 µM amounted to 1.73%.
As to `CCOc1ccc(NC(=O)c2cc(C)c(C)o2)cc1CO`, the cytotoxicity at 10 µM was determined as 3.78%.
In the case of `Cc1cc(C)nc(C2CCN(C(=O)CCn3nnc4ccccc43)C2)n1` (stereo not given), the cytotoxicity at 10 µM is -0.834%.
As to `CC(C)n1ccnc1C1CCN(C(=O)c2ccc(SCCO)cc2)CC1`, the cytotoxicity at 10 µM was -0.232%.
As for `CCOc1cccc(NC(=O)Cc2cccc(O)c2)n1`, the cytotoxicity at 10 µM is -0.116%.
In the case of `CO[C@@]1(C)C[C@@H](O)C12CCN(C(=O)CCn1c(C)cccc1=O)CC2`, the cytotoxicity at 10 µM came to 3.43%.
Turning to `O=C(C1CCCC1)N1C[C@@H]2CCN(c3cnccn3)C[C@@H]2C1`, the cytotoxicity at 10 µM was determined as 3.44%.
For the compound `Cc1ccc(CNCc2ccc(-n3nc(C)cc3C)nc2)cc1`, the cytotoxicity at 10 µM is -0.164%.
As to `COc1ccccc1OCC(=O)NS(=O)(=O)c1ccc(Br)s1`, the cytotoxicity at 10 µM was -8.72%.
As for `CC(C)CCS(=O)(=O)CC(=O)N1CCCC1c1cnn(C)c1` (stereo not given), the cytotoxicity at 10 µM amounted to 0.528%.
In the case of `CCOC1CCC2(CCN(C(=O)c3csnn3)CC2)c2ccccc21` (stereo not given), the cytotoxicity at 10 µM is -1.58%.
With `O=C(C1CCC1)N1CC[C@@H]2CN(Cc3cccnc3)S(=O)(=O)[C@@H]2CC1`, the cytotoxicity at 10 µM was -109%.
On to `Cc1cc(CNC(=O)c2cccs2)ccc1S(C)(=O)=O`, for which the cytotoxicity at 10 µM stood at 3.38%.
In the case of `Cc1nc(CN(C)C2CCN(Cc3ccc(Cl)s3)C2)no1` (stereo not given), the cytotoxicity at 10 µM is -2.84%.
Take `Cc1ccc(N2CCCN(C(=O)C(C(C)C)n3cncn3)CC2)nn1` (stereo not given): the cytotoxicity at 10 µM was -5.99%.
For `Cc1cccc(CN2CCCC3(CCN(c4cccnc4)C3=O)C2)n1` (stereo not given), the cytotoxicity at 10 µM is -1.34%.
Consider `CC(Cn1cccn1)NC(=O)NCCN1CCCCCC1=O` (stereo not given), for which the cytotoxicity at 10 µM is 12.3%.
`Nc1nc(N)c2c(n1)OC1(CCN(C(=O)CC3CCNCC3)CC1)C2`: the cytotoxicity at 10 µM was determined as 5.41%.
Take `CC(=O)c1cccc(OCCCC(=O)N(C)C2CCN(C)CC2)c1`: the cytotoxicity at 10 µM was found to be 3.07%.
As to `Cc1cc(CN2CCC(O)(Cn3ccc4ncccc43)CC2)c(C)s1`, the cytotoxicity at 10 µM was -16.1%.
On to `COCCN(Cc1ccc(F)cc1Cl)C(=O)c1cccc[n+]1[O-]`, for which the cytotoxicity at 10 µM was 8.81%.
Consider `Cc1cnc(C(=O)N2CCCN(Cc3cnn(C(C)C)c3)CC2)cn1`, for which the cytotoxicity at 10 µM came to 1.28%.
For `Cc1nnc(NCC2(c3ccc(Cl)cc3Cl)CCOCC2)c(C#N)c1C`, the cytotoxicity at 10 µM was determined as 1.98%.
Under `COc1ccccc1CN1CCN(CCN2CCOC2=O)CC1` stands -11.2%; under `O=C(NCc1cccnc1)c1nc2c(s1)CCCN2c1ncccn1`, 8.44%.
